Experimental data of several laboratories.
Each line is one published result; the experiments were not run side by side.
Target: Adenosine receptor A2a (ADORA2A, Homo sapiens, UniProt P29274)

Nc1nc(-c2ccccc2)nn1C(=O)CCc1ccccc1 — Ki (ligand displacement; radioligand; cell membranes): 2000 nM
c1coc(-c2nc3cc(CCN4CCOCC4)ccc3o2)c1 — Ki (ligand displacement; radioligand; cell membranes): 11000 nM
Cc1cccc(-c2nc(N)n(C(=O)CCc3ccccc3)n2)c1 — Ki (ligand displacement; radioligand; cell membranes): 250 nM
c1coc(-c2nc3cc(NCCN4CCCCC4)ccc3o2)c1 — Ki (ligand displacement; radioligand; cell membranes): 11000 nM
Oc1cccc(Nc2nc(-c3ccc(F)cc3F)cs2)c1 — Ki (cell-free assay): 5100 nM
CCNC(=O)C1OC(n2cnc3c(N)nc(NN=CC4CCC=CO4)nc32)C(O)C1O (centres unmarked) — Ki (ligand displacement; radioligand): 23.3 nM
CC(C)CN1CCCn2c1nc1c2c(=O)n(C)c(=O)n1C — Ki (ligand displacement; radioligand; cell membranes): 930 nM
CSC[C@@]12C[C@@H]1[C@@H](n1cnc3c(N)nc(I)nc31)[C@H](O)[C@@H]2O — Ki (ligand displacement; radioligand): 3120 nM
C#CCCCCC(=O)NCCNC(=O)COc1ccc(-c2nc3c([nH]2)c(=O)n(CCC)c(=O)n3CCC)cc1 — Ki (ligand displacement; radioligand; cell membranes): 23.2 nM
CCCCN1CCCn2c1nc1c2c(=O)n(CCC)c(=O)n1CCC — Ki (ligand displacement; radioligand; cell membranes): 1390 nM
CNC(=O)[C@@]12C[C@@H]1[C@@H](n1cnc3c(NCc4cn(-c5ccc(C(=O)NCCCF)cc5)nn4)nc(Cl)nc31)[C@H](O)[C@@H]2O — Ki (ligand displacement; radioligand; cell membranes): 1840 nM
